Experimental findings from ChEMBL document CHEMBL3751758, “Cysteine-Rich Peptide Family with Unusual Disulfide Connectivity from Jasminum sambac” (J Nat Prod, 2015) are described below.

Series [1] is described as follows: Stability of the compound in NH4HCO3 buffer assessed as trypsin (unknown origin)-mediated degradation at pH 7.8 at 37 degC after 1 hr by UPLC analysis. The note with it: human, pH 7.8, 1 h. The format is ADME.
The nature of series [2]: (§1) Stability of the compound in 100 mM sodium citrate buffer assessed as pepsin (unknown origin)-mediated compound degradation by measuring intact compound level at pH 2.5 at 37 degC after 4 hrs by UPLC analysis. It counts as ADME. The settings on record: human, buffer, pH 2.5, 4 h.
The target of another series is T1, Carboxypeptidase A1 (Homo sapiens, UniProt P15085).
T1 sequence (P15085 whole entry): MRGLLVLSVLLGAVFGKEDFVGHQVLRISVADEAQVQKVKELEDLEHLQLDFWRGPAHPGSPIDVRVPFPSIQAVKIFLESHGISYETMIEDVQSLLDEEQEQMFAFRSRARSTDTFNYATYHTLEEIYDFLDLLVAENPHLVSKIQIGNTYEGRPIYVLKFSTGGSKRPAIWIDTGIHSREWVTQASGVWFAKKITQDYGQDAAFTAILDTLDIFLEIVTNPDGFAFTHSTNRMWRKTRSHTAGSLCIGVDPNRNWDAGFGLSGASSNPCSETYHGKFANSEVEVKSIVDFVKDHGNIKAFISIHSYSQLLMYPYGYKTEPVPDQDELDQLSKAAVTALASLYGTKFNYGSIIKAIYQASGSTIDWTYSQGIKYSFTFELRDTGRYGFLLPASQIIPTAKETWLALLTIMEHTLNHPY
Kind of series: Stability of the compound in Tris buffer assessed as carboxypeptidase A (unknown origin)-mediated compound degradation at pH 7.5 at 37 degC after 4 hrs by UPLC analysis. It counts as ADME. The note with it: pH 7.5, 4 h. The method in brief: (§2)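 Peptide was incubated with or without carboxypeptidase A at 50:1 (w/w) in 50 mM Tris/100 mM NaCl pH 7.5 at 37 °C for up to 6 h. Collected peaks were checked by MALDI-TOF, and stability was judged from UPLC peak areas.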

In another series the test system is trypsin. Kind of series: Stability of the compound in NH4HCO3 buffer assessed as trypsin (unknown origin)-mediated degradation by measuring intact compound level at pH 7.8 at 37 degC after 8 hrs by UPLC analysis. The format is ADME. The note with it: human, read-out: Stability.
Series [3] can be described thus: Stability of the compound in boiling water assessed as compound remaining after 1 hr by UPLC analysis. It counts as physicochemical. The settings on record: read-out: Stability.
The test system of the next series is pepsin. The description is as §1. It counts as ADME. The settings on record: human, pepsin in 100 mM sodium citrate buffer, pH 2.5; read-out: Stability.
The subject of another series is Vero. The series can be described thus: Cytotoxicity against African green monkey Vero cells at 10 uM after 24 hrs by Presto Blue-based cell viability assay. The note with it: chlorocebus sabaeus. Put shortly:
(§3)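 Cells were seeded at 8 x 10^3 per well in DMEM with 10% FBS and 1% penicillin/streptomycin, at 37 °C under 5% CO2. After 24 h, peptide was added at 0.01–10 µM in triplicate for 24 h. PrestoBlue was then added for 1 h at 37 °C and absorbance read at 570 nm. Controls were 1% Triton X-100 and PBS.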

In another series the test system is HUVEC. Kind of series: Cytotoxicity against HUVEC at 10 uM after 24 hrs by Presto Blue-based cell viability assay. The note with it: human. The method in brief:
as §3

Series [4] in a line: Hemolytic activity in human type O+ erythrocytes up to 10 uM after 4 hrs by spectrophotometric analysis. The format is ADME, cell-based. The note with it: erythrocyte. The method in brief:
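Erythrocytes came from fresh type O+ blood of a healthy volunteer. Cells were pelleted at 1000 rpm for 15 min, washed three times in PBS and diluted 100X in PBS. Peptide at various concentrations was mixed with an equal volume of cells for 4 h at 37 °C. Plates were spun at 1000 rpm for 5 min and supernatant absorbance read at 415 nm. Controls were 0.1% Triton X-100 and PBS.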

Another series has as its system Staphylococcus aureus. Kind of series: Antibacterial activity against Staphylococcus aureus ATCC 12600 up to 100 uM by radial diffusion assay. It counts as functional, organism-based. The method in brief: (§4)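 Radial diffusion assay under low-salt conditions (10 mM Na3PO4). Strains were grown in trypticase soy broth. D4R peptide dendrimer was the positive control.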

A further series has as its system Escherichia coli. Kind of series: Antibacterial activity against Escherichia coli ATCC 25922 up to 100 uM by radial diffusion assay. It counts as functional, organism-based. The method in brief: as §4
In a further series the test system is Candida albicans. The series can be described thus: Antifungal activity against Candida albicans 11006 up to 100 uM by radial diffusion assay. It counts as functional, organism-based. Put shortly: as §4
For series [5], the target named is T2, Carboxypeptidase A1 (Bos taurus) (UniProt P00730).
T2 sequence (whole entry): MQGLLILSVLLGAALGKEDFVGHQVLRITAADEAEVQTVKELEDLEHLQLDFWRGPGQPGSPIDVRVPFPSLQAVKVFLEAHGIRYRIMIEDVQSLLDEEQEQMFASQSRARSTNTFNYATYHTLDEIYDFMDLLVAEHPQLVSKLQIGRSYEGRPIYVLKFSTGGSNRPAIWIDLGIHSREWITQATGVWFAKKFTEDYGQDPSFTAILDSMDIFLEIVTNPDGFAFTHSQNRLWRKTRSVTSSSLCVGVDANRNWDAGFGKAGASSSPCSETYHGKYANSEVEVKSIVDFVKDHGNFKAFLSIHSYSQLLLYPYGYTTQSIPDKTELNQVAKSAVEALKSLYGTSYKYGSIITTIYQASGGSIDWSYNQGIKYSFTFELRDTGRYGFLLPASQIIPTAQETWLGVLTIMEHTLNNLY
The series can be described thus: Inhibition of bovine carboxypeptidase A using N-(4-methoxyphenylazoformyl)phenylalanine as substrate at 0.1 to 100 uM. Put shortly:
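Peptide at 0.1–100 µM was combined with 0.1 mM N-(4-methoxyphenylazoformyl)phenylalanine substrate. The reaction was started with 25 nM bovine carboxypeptidase A, and substrate hydrolysis was followed at 350 nm.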

Another series deals with T3, carboxypeptidase A (Homo sapiens, UniProt P15085).
T3 sequence (P15085 whole entry): T1 sequence (P15085 whole entry)
The series can be described thus: Stability of the compound in Tris buffer assessed as carboxypeptidase A (unknown origin)-mediated compound degradation by measuring intact compound level at pH 7.5 at 37 degC after 6 hrs by UPLC analysis. It counts as ADME. The note with it: read-out: Stability. Put shortly:
as §2

Active and inactive are the calls of the source. No cut-off for these calls is given here. Bridge positions count the residues as written; N and C are the ends. Peptide text beside a SMILES is read from it.

Consider `CC(C)C[C@H](NC(=O)[C@@H]1CCCN1C(=O)[C@H](CO)NC(=O)[C@H](Cc1ccccc1)NC(=O)CNC(=O)[C@@H]1CCCN1C(=O)[C@@H]1CCCN1C(=O)[C@H](CCCN=C(N)N)NC(=O)[C@@H](N)CCCCN)C(=O)O`, for which the Stability result (in [1]; in series [2]; at Carboxypeptidase A1) was “Unstable” each time.
In the case of `CC[C@H](C)[C@H](NC(=O)[C@@H](NC(=O)[C@H](CC(N)=O)NC(=O)[C@@H]1CSSC[C@@H]2NC(=O)[C@H](CC(=O)O)NC(=O)[C@H](CO)NC(=O)[C@H](CC(N)=O)NC(=O)[C@H](CO)NC(=O)[C@H](CCCNC(=N)N)NC(=O)[C@@H]3CSSC[C@H](NC(=O)[C@H]([C@@H](C)CC)NC(=O)[C@H](CCCNC(=N)N)NC(=O)[C@H](Cc4c[nH]c5ccccc45)NC(=O)[C@H]([C@@H](C)CC)NC(=O)[C@H]([C@@H](C)CC)NC(=O)[C@H](CC(N)=O)NC2=O)C(=O)N[C@@H](CCCNC(=N)N)C(=O)N[C@@H](CC(=O)O)C(=O)NCC(=O)N[C@@H](CSSC[C@H](NC(=O)[C@H](CC(C)C)NC(=O)[C@@H](N)CCC(N)=O)C(=O)N[C@@H](CC(C)C)C(=O)N[C@@H](CCC(N)=O)C(=O)N3)C(=O)N1)C(C)C)C(=O)O` (H-QLCLQCRSNSDCNIIWRICRDGCCNVI-OH; disulfide 3-23, 6-19, 12-24), the remaining at 8 h with trypsin amounted to 73%. Further, the remaining at 1 h in [3] was 96%. The remaining at 4 h in the series with pepsin was > 90%. In addition, the Activity result (in the series with Vero; in the series on HUVEC; in series [4]) was “Non-toxic” each time. Besides, the outcome in the series with Staphylococcus aureus, in the series with Escherichia coli and in the series on Candida albicans was inactive. The inhibition result in series [5] was “inactive”. Also, the remaining at 6 h on carboxypeptidase A was > 90%.
As to `CC(C)C[C@H](NC(=O)[C@H](CCCNC(=N)N)NC(=O)CNC(=O)[C@H](CCCNC(=N)N)NC(=O)[C@H](CCCNC(=N)N)NC(=O)[C@H](Cc1ccc(O)cc1)NC(=O)[C@H](CC(C)C)NC(=O)[C@@H](N)CCCNC(=N)N)C(=O)N[C@@H](Cc1ccc(O)cc1)C(=O)N[C@@H](CCCNC(=N)N)C(=O)N[C@@H](CCCNC(=N)N)C(=O)N[C@@H](CC(N)=O)C(=O)N[C@@H](Cc1cnc[nH]1)C(=O)N[C@H](C(=O)O)C(C)C` (H-RLYRRGRLYRRNHV-OH), the Stability entry (in series [1]; in series [2]; at Carboxypeptidase A1) was “Unstable” in each case.
